Experimental data published in ChEMBL document CHEMBL2203281, “Microwave assisted synthesis and anti-influenza virus activity of 1-adamantyl substituted N-(1-thia-4-azaspiro[4.5]decan-4-yl)carboxamide derivatives” (Bioorg Med Chem, 2012).

Legend:
Influenza B virus [1] = test: Antiviral activity against Influenza B virus (B/HK/5/72) infected in MDCK cells assessed as virus-induced cytopathic effect after 3 days by MTS assay; type: functional, cell-based; details: B/Hong Kong/05/1972, MDCK, 72 h
Method in brief: (§1)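 Multicycle CPE reduction assay in 96-well MDCK cells. Cells got serial compound dilutions together with influenza virus at multiplicity of infection 0.0004 PFU per cell, then 72 h at 35 °C. CPE was read by microscopic scoring and then by MTS cell viability.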

[2] = Cytotoxicity against dog MDCK cells assessed as cell morphology alterations by microscopic analysis; type: cell-based, Canis lupus familiaris
Method in brief: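 MDCK cells were exposed to serial compound dilutions and kept 72 h at 35 °C alongside the antiviral plates. MCC is the lowest concentration causing a microscopically detectable change in cell morphology.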

Influenza A virus [3] = test: Antiviral activity against Influenza A virus (A/PR/8/34(H1N1)) infected in MDCK cells assessed as virus-induced cytopathic effect after 3 days by microscopic analysis; type: functional, organism-based, A/Puerto Rico/8/1934(H1N1); method in brief: as §1
[4] = Cytotoxicity against dog MDCK cells assessed as cell viability by MTS assay; type: cell-based, Canis lupus familiaris
Influenza A virus [5] = test: Antiviral activity against Influenza A virus (A/X-31(H3N2)) infected in MDCK cells assessed as virus-induced cytopathic effect after 3 days by MTS assay; type: functional, organism-based; method in brief: as §1
Influenza A virus [6] = test: Antiviral activity against Influenza A virus (A/X-31(H3N2)) infected in MDCK cells assessed as virus-induced cytopathic effect after 3 days by microscopic analysis; type: functional, organism-based; details: 72 h; method in brief: as §1
Influenza B virus [7] = test: Antiviral activity against Influenza B virus (B/HK/5/72) infected in MDCK cells assessed as virus-induced cytopathic effect after 3 days by microscopic analysis; type: functional, cell-based; details: B/Hong Kong/05/1972, MDCK, 72 h; method in brief: as §1
Influenza A virus [8] = test: Antiviral activity against Influenza A virus (A/PR/8/34(H1N1)) infected in MDCK cells assessed as virus-induced cytopathic effect after 3 days by MTS assay; type: functional, organism-based, A/Puerto Rico/8/1934(H1N1); method in brief: as §1
Hemagglutinin = Hemagglutinin (Influenza A virus (strain A/X-31 H3N2), UniProt P03438); test: Inhibition of hemagglutininin in Influenza A virus (A/X-31(H3N2)) infected in chicken red blood cells assessed as inhibition of hemolysis preincubated for 1 hr prior to addition of red blood cells measured at pH 5.0 by spectrophotometric analysis; type: cell-based
Hemagglutinin, sequence (P03438 whole entry): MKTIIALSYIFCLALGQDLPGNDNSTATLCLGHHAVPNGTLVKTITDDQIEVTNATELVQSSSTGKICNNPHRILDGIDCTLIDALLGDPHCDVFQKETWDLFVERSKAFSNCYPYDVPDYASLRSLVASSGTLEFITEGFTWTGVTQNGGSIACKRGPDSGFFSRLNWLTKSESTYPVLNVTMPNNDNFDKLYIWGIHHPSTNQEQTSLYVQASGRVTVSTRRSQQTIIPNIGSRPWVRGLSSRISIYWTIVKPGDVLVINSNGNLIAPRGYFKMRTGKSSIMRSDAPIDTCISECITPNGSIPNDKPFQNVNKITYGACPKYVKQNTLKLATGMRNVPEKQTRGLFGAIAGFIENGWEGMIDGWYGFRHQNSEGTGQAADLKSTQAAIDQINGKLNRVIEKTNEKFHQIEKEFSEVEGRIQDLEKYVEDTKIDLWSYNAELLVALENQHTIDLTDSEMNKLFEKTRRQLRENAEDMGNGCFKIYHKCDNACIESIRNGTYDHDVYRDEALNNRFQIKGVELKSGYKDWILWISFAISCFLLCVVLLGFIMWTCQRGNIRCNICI
Method in brief: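 Influenza A/X-31 (H3N2) stock was preincubated with serial compound dilutions for 1 h at 37 °C. Chicken RBC were added for 10 min at 37 °C, then pelleted and resuspended in buffer holding the same compound level. pH was lowered to 5.0 for 25 min at 37 °C, then neutralised. Intact RBC were spun out and supernatant OD540 read. IC50 came from dose-response.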

[9] = Selectivity index, ratio of cytotoxic concentration for dog MDCK cells to EC50 for Influenza A virus (A/X-31(H3N2)); type: toxicity, cell-based; details: read-out: Ratio EC50
[10] = Influenza A virus, A/Puerto Rico/8/1934(H1N1), MDCK, 72 h

Structure (SMILES)	EC50 (Influenza B virus [1]) [µM]	MCC [2] [µM]	EC50 (Influenza A virus [3]; [10]) [µM]	CC50 [4] [µM]	EC50 (Influenza A virus [5]; Influenza A virus, MDCK, 72 h) [µM]	EC50 (Influenza A virus [6]) [µM]	EC50 (Influenza B virus [7]) [µM]	EC50 (Influenza A virus [8]; [10]) [µM]	IC50 (Hemagglutinin) [µM]	selectivity ratio [9]	EC50 (Influenza A virus [3]; mdck) [µM]	EC50 (Influenza A virus [5]; mdck) [µM]	EC50 (Influenza A virus [8]; mdck) [µM]
CCC1CCC2(CC1)SCC(=O)N2NC(=O)C12CC3CC(CC(C3)C1)C2 (stereo not drawn)	> 100	> 100	> 100	> 100	21	> 100	> 100	> 100					
CC(=O)N[C@H]1[C@H]([C@H](O)[C@H](O)CO)OC(C(=O)O)=C[C@@H]1NC(=N)N [ZANAMIVIR]	0.063	> 100	0.44	> 100	53	12	0.072	0.48					
NC12CC3CC(CC(C3)C1)C2 [AMANTADINE]	> 500	> 500	58	> 500	208	224	> 500	75					
CC1SC2(CCC(C(C)(C)C)CC2)N(NC(=O)C23CC4CC(CC(C4)C2)C3)C1=O (stereo not drawn)	> 100	> 100	> 100	> 100	> 100	> 100	> 100	> 100					
CC(N)C12CC3CC(CC(C3)C1)C2 (stereo not drawn) [RIMANTADINE]	> 500		2.7	218	40	45	> 500	2.5					
CCCC1CCC2(CC1)SC(C)C(=O)N2NC(=O)C12CC3CC(CC(C3)C1)C2 (stereo not drawn)	> 100	> 100	> 100	> 100	23	29	> 100	> 100					
CCC1CCC2(CC1)SC(C)C(=O)N2NC(=O)C12CC3CC(CC(C3)C1)C2 (stereo not drawn)	> 100	> 100	> 100	> 100	1.7	51	> 100	> 100					
O=C1CSC2(CCC(c3ccccc3)CC2)N1NC(=O)C12CC3CC(CC(C3)C1)C2 (stereo not drawn)	> 100	> 20	> 100	> 100	> 100	> 100	> 100	> 100					
CC1CCC2(CC1)SCC(=O)N2NC(=O)C12CC3CC(CC(C3)C1)C2 (stereo not drawn)	> 100	> 100	> 100	> 100	> 100	> 100	> 100	> 100					
CC(C)(C)C1CCC2(CC1)SCC(=O)N2NC(=O)C12CC3CC(CC(C3)C1)C2 (stereo not drawn)	> 100	> 20	> 100	> 100	34	> 100	> 100	53					
CCCC1CCC2(CC1)SCC(=O)N2NC(=O)C12CC3CC(CC(C3)C1)C2 (stereo not drawn)	> 100	> 100	> 100	> 100	44	> 100	> 100	> 100					
CC1CCC2(CC1)SC(C)C(=O)N2NC(=O)C12CC3CC(CC(C3)C1)C2 (stereo not drawn)	> 100	> 100	> 100	> 100	1.4	1.6	> 100	> 100	3.7	> 67			
NC(=O)c1ncn([C@@H]2O[C@H](CO)[C@@H](O)[C@H]2O)n1 [RIBAVIRIN]	0.14	> 20		> 100			0.094				8.9	8.5	8.4
CC1SC2(CCC(c3ccccc3)CC2)N(NC(=O)C23CC4CC(CC(C4)C2)C3)C1=O (stereo not drawn)	> 100	20	> 100	42	> 100	> 100	> 100	> 100					
CC1SC2(CCCCC2)N(NC(=O)C23CC4CC(CC(C4)C2)C3)C1=O (stereo not drawn)	> 100	> 100	> 100	> 100	> 100	> 100	> 100	> 100					
Cc1nc2sccn2c1C(=O)NN1C(=O)C(C)SC12CCC(C)CC2 (stereo not drawn)	> 100	> 100	> 100	> 100	9	6.8	> 100	> 100					
